# Compound activity as filed in PubChem.
# The list is not random: actives were taken first. Their share in the collection is about 2.3%.
# Arr AP2 block: inhibitors of human beta-arrestin and AP2 interaction | AID 504490 | FITC-arrestin peptide / GST-AP2 beads, flow cytometry; AP2 beta2 appendage carries R879A mutation | inhibition, % at 10 µM | 0.31% of 340,000 active;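 active means inhibition above a set limit, near 3 SD of compounds lacking own fluorescence, cut at about 54% in these data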;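 further: plate controls were DMSO wells for no effect and 5 µM unlabelled arrestin peptide for full effect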
#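 Material – GST-tagged AP2 beta2-adaptin appendage (R879A) on 4 µm glutathione beads · Probe or stimulus – fluorescein-tagged arrestin peptide at 50 nM final · Timing – 12 min plus 1 h, RT · Detection – bead flow cytometry, FITC channel · Read-out basis – inhibition as reduced fluorescein signal on beads, percent · Medium – PBS plus Tween 20 (0.05%) and BSA (0.1%)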
# MEKK2 mut-MEK5: signal of MEK5 binding to mutant human MEKK2 PB1 domain. bead flow cytometry, Alexa488-MEK5 binding to MEKK2 mutant. 0.35% of 290,000 active. AID 1530. percent response, % at 10 µM; in the data active means percent response above about 24%, passing the limit was not always enough
# MEKK2wt PB1 HTS: raises or lowers MEK5 binding to wildtype human MEKK2 PB1 domain; AID 1531; Q9Y2U5; bead flow cytometry, Alexa488-MEK5 binding to MEKK2 WT; actives lie on both sides; binding response (% of control), % at 10 µM; 1.1% of 290,000 active; in the data active means binding response below about 67% or above about 130%
# MEKK3 PB1 HTS: modulators (inhibitors or enhancers) of MEK5 binding to human MEKK3 PB1 domain; binding response (% of control), % at 10 µM; Q99759; 1.4% of 290,000 active; bead-based flow cytometry, Alexa488-MEK5 binding to MEKK3; actives lie on both sides; 0 = blocked by unlabeled MEK5, 100 = vehicle;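 active means binding response more than 3 SD above or below the average of its plate-row segment, actives on both sides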;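 further: Alexa488 bead fluorescence after subtracting the streptavidin-only scavenger bead signal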
# Target sequence (Q99759 whole entry, looked up, the tested form may be a part): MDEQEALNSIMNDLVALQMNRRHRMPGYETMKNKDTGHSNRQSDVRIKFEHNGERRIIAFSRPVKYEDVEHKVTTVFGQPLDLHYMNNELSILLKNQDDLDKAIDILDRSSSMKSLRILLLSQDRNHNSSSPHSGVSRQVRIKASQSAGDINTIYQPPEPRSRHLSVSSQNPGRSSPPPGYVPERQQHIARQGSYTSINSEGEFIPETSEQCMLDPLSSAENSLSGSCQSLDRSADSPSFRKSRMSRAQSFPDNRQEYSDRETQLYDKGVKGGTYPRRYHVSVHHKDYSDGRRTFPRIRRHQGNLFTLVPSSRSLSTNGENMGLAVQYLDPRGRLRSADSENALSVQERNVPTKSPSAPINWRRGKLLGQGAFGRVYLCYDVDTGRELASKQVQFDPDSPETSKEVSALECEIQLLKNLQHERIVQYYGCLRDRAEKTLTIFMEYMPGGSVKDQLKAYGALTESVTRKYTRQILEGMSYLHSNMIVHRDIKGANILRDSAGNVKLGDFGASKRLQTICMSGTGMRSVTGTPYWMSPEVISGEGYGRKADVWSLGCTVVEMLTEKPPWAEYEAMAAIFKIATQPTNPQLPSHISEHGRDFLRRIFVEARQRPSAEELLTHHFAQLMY
# MEKK2wt confirm: raises or lowers MEK5 binding to wildtype human MEKK2, retest | 2.4% of 5,900 active | AID 1892 | shares compounds with MEKK3 PB1 HTS | bead flow cytometry, Alexa488-MEK5 binding to MEKK2 WT; actives lie on both sides | binding response (% of control), % at 10 µM; in the data active means binding response below about 16% or above about 210%; inactive means in between
# MEKK2mut confirm: signal of MEK5 binding to mutant human MEKK2, retest | shares compounds with MEKK3 PB1 HTS | bead flow cytometry, Alexa488-MEK5 binding to MEKK2 mutant | percent response, % at 10 µM | 2% of 5,900 active; in the data active means percent response mostly above about 71%, no sharp cut-off; inactive means mostly below about 38%;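 further: higher means compound restores mutant binding toward wildtype level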
# MEKK3-MEK5 inh: confirmation of inhibitors of MEK5 binding to human MEKK3 | shares compounds with MEKK3 PB1 HTS | bead flow cytometry, Alexa488-MEK5 binding to MEKK3; active compounds read low | binding response (% of control), % at 10 µM | 1.8% of 5,900 active | AID 1894;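 active means binding response below 72% of control, or above a set upper limit, though filed actives all read lower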;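 further: 100% = DMSO only wells and 0% = binding blocked by excess unlabeled MEK5; lower values mean stronger disruption of MEK5 binding to MEKK3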
# * = called active by the depositor; nt = not tested or not shown; [ ] = dose if it differs, or a comment.
SMILES,Arr AP2 block,MEKK2 mut-MEK5,MEKK2wt PB1 HTS,MEKK3 PB1 HTS,MEKK2wt confirm,MEKK2mut confirm,MEKK3-MEK5 inh
COc1ccc(/C=C2\N=C3CCCCCN3C2=O)cc1OC,2.8,1.0,103.0,101.0,nt,nt,nt
CN(C)CCCNc1nc(-c2ccc(Cl)cc2)nc2ccccc12,-16.2,16.0,141.0*,111.0,134.0,15.0,106.0
Cc1cccc(-n2cc(CN3CCN(Cc4nccn4C)CC3)c(-c3cccc(F)c3)n2)c1,-0.3,34.0,153.0*,106.0,138.0,19.0,107.0
COc1ccc(-c2csc(NC(=O)CN3C(=O)NC4(CCCC4)C3=O)n2)cc1,29.7,nt,nt,nt,nt,nt,nt
CC(=O)c1ccc(N2Cc3ccccc3/C2=N\C(=O)Nc2ccc(Cl)cc2)cc1,25.6,-1.0,96.0,98.0,nt,nt,nt
O=C(Oc1ccc(/C=N/NC(=O)c2ccccc2F)cc1)c1ccccc1,-4.5,2.0,104.0,103.0,nt,nt,nt
Cc1cc(C)n2nc(C(=O)OCC(=O)NCc3ccc(F)cc3)nc2n1,27.5,nt,nt,nt,nt,nt,nt
C#CCOCCOCCOCCNc1nc(N2CCN(C(=O)[C@H](Cc3cc4ccccc4[nH]3)n3cc([C@@H](N)CC(C)C)nn3)CC2)nc(N2CCN(C(=O)[C@H](Cc3cc4ccccc4[nH]3)n3cc([C@@H](N)CC(C)C)nn3)CC2)n1,24.9,112.0*,258.0*,118.0,289.0*,132.0*,112.0
O=C(O)COCC(=O)NCc1nc(-c2ccc(C(F)(F)F)cc2)no1,-4.7,-24.0,98.0,97.0,nt,nt,nt
COC(=O)c1ccccc1NC(=O)C1CC(=O)N(c2ccc(C)c(C)c2)C1 (configuration not stated),5.6,6.0,127.0,131.0*,99.0,-13.0,102.0
COC(=O)c1ccc(CN(c2ccccn2)S(=O)(=O)c2ccccc2)cc1,17.1,9.0,126.0,132.0*,94.0,-5.0,99.0
C#CCOCCOCCOCCNc1nc(N2CCN(C(=O)C(Cc3cc4ccccc4[nH]3)n3cc(C(N)Cc4ccc(O)cc4)nn3)CC2)nc(N2CCN(C(=O)C(CCC(=O)O)n3cc(C(N)C(C)CC)nn3)CC2)n1 (configuration not stated),3.5,nt,nt,nt,nt,nt,nt
COc1ccc(C(CNC(=O)COc2ccc(F)cc2Cl)N2CCOCC2)cc1 (configuration not stated),27.8,nt,nt,nt,nt,nt,nt
Cc1nc2cc(-c3ccc(Cl)cc3)nn2c(NCCN(C)C)c1C,-1.9,29.0,148.0*,113.0,132.0,18.0,110.0
C=CCN(C(=O)C1CC(=O)N(C2CCCC2)C1)c1nc(-c2ccc(S(C)(=O)=O)cc2)cs1 (configuration not stated),-6.3,nt,nt,nt,nt,nt,nt
Oc1cccc(-c2nnc(-c3cccc(O)c3)nn2)c1,14.9,nt,nt,nt,nt,nt,nt
O=C(NCCC1CC1(Cl)Cl)Nc1ccccc1 (configuration not stated),32.8,-8.0,89.0,95.0,nt,nt,nt
O=C(NC1(C(F)(F)F)NC(=O)N(c2ccc(F)cc2)C1=O)c1cccs1 (configuration not stated),-1.8,0.0,111.0,158.0*,106.0,-2.0,102.0
COc1cc(OC)cc(C(=O)NCc2ccc3c(c2)cc(C)n3C)c1,-5.6,-21.0,nt,47.0*[inhibitor],70.0,-12.0,85.0
CCOC(=O)c1c(NC(=O)C2CCCN(S(=O)(=O)c3ccc(C)cc3)C2)sc2c1CCCC2 (configuration not stated),3.9,1.0,107.0,141.0*,94.0,-2.0,101.0
COc1ccc(CNC(=O)C2CCCN(S(=O)(=O)c3ccc4c(c3)C(C)(C)C(=O)N4C)C2)cc1 (configuration not stated),-5.6,-22.0,0.0*[inhibitor],2.0*[inhibitor],101.0,5.0,97.0
CC(=O)c1cccc(NC(=O)CCC2CCCC2)c1,2.2,-21.0,2.0*[inhibitor],2.0*[inhibitor],103.0,1.0,101.0
Cc1ccc(S(=O)(=O)N2CCN(S(=O)(=O)N3CCCCC3)CC2)c(C)c1,-2.5,-20.0,-3.0*[inhibitor],1.0*[inhibitor],98.0,0.0,100.0
CCC(=O)N1CC2(C)CN(C(=O)CC)CC(C)(C1)C2,-8.8,8.0,122.0,129.0*,100.0,-3.0,101.0
COc1ccc(N=C2c3ccccc3-c3ccc([N+](=O)[O-])cc32)cc1,-5.8,nt,nt,nt,nt,nt,nt
SMILES,Arr AP2 block,MEKK2 mut-MEK5,MEKK2wt PB1 HTS,MEKK3 PB1 HTS,MEKK2wt confirm,MEKK2mut confirm,MEKK3-MEK5 inh
O=C1OC(c2ccccc2)(c2ccc3cc(O)ccc3c2)c2ccccc21 (configuration not stated),1.6,nt,nt,nt,nt,nt,nt
CCc1ccc(C(=O)Nc2cc(S(=O)(=O)N3CCOCC3)ccc2N2CCOCC2)cc1,-11.5,nt,nt,nt,nt,nt,nt
Cc1cc[n+](C(C)C(=O)c2ccc(-c3ccccc3)cc2)cc1 (configuration not stated),7.1,29.0,152.0*,106.0,101.0,-2.0,97.0
CCN1CCN(CCNC(=O)c2ccc(/C=C3/Sc4ccccc4N(Cc4cccc(Cl)c4)C3=O)cc2)CC1,14.5,120.0*,280.0*,111.0,234.0*,100.0*,116.0
Cc1nn(Cc2cccc(C(=O)O)c2)c(C)c1[N+](=O)[O-],3.7,9.0,102.0,106.0,nt,nt,nt
CC(C)(C)c1cc[n+](/C(C(=S)NC2CC2)=C(/[O-])c2ccc(Cl)s2)cc1,6.0,-2.0,80.0,81.0*[inhibitor],95.0,-7.0,97.0
c1ccc(C(NCCNC(c2ccccc2)c2ccccc2)c2ccccc2)cc1,-16.4,27.0*,142.0*,111.0,151.0,26.0,108.0
COc1ccc(CNC(=O)C(c2ccco2)N(C(=O)c2ccccn2)c2ccccc2)cc1 (configuration not stated),7.0,-15.0,55.0*[inhibitor],59.0*[inhibitor],96.0,-4.0,98.0
C[C@]12CC[C@H](O)CC1=CCC1C2CC[C@@]2(C)C1CC[C@@H]2NC(=O)[C@@H](N)Cc1cnc[nH]1 (some centres not stated),0.3,nt,nt,nt,nt,nt,nt
COc1ccc(/C=N/S(=O)(=O)CCc2ccccc2)c(OC)c1,-9.1,-1.0,96.0,69.0*[inhibitor],104.0,4.0,106.0
CCCCN(C)C1CCN(C(=S)Nc2ccc(OCC)cc2)CC1,2.4,-12.0,86.0,94.0,nt,nt,nt
COc1ccc(C(=O)NCC(=O)OCC(=O)N2N=C(c3ccc(Cl)cc3)CC2c2ccco2)cc1OC (configuration not stated),23.2,-14.0,77.0,82.0,nt,nt,nt
COc1ccccc1-c1ccc(SCc2ccccc2)nn1,-7.4,-3.0,79.0,73.0*[inhibitor],98.0,-3.0,101.0
COc1cc(C(=O)OCC(=O)N2CCOCC2)c([N+](=O)[O-])cc1OC,5.9,-1.0,96.0,100.0,nt,nt,nt
CN1CCc2nc(SCc3ccc(C(C)(C)C)cc3)c(C#N)cc2C1,-8.0,17.0,142.0*,110.0,137.0,20.0,104.0
CCN1CCN(S(=O)(=O)c2ccc3ccccc3c2)CC1,1.7,-20.0,67.0,50.0*[inhibitor],104.0,2.0,101.0
COCC(=O)N1CCC(n2nccc2NC(=O)CCOc2ccccc2)CC1,-0.9,5.0,101.0,99.0,nt,nt,nt
COc1cc(/C=N\NC(=O)CNC(=O)C2COc3ccccc3O2)ccc1O (configuration not stated),29.0,29.0,170.0*,134.0*,95.0,-2.0,97.0
CN(C)CCCSc1nc(-c2ccccc2)nc2c1CCC2,-1.9,2.0,115.0,122.0,nt,nt,nt
COC(=O)C(NC(=O)c1cccnc1Cl)C(C)C (configuration not stated),-21.4,10.0,103.0,102.0,nt,nt,nt
